Laboratory results taken from ChEMBL document CHEMBL1152718, “Novel potent inhibitors of hepatitis C virus (HCV) NS3 protease with cyclic sulfonyl P3 cappings” (Bioorg Med Chem Lett, 2009).
Calls of active or inactive are those of the source. The rule behind the calls is not given here.

What was measured:
[1] = Inhibition of HCV isolate BK NS4A-tethered single chain NS3 serine protease; set-up: species or system Hepatitis C virus (isolate BK)
In short: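 Continuous (kinetic) assay using the NS4A-tethered single-chain NS3 serine protease. The result is reported as K_i*, an equilibrium constant covering the reversible covalent ketone–serine adduct plus other inhibitor–enzyme contacts.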

[2] = Selectivity for HCV isolate BK NS4A-tethered single chain NS3 serine protease over human neutrophil elastase
[3] = system: Hepatitis C virus; assay: Antiviral activity against HCV in human Huh7 cells by replicon-based ELISA; type: functional; details: Huh-7
In short: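 Replicon assay run only on compounds with good enzyme potency. The value is EC90, the concentration that inhibits 90% of replicon replication.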

[4] = system: Rattus norvegicus; assay: (§1) AUC in rat at 3 mg/kg, po; type: ADME, organism-based, Plasma; set-up: dose 3 mg/kg, route oral; details: in vivo
[5] = as §1; type: ADME, organism-based, Plasma; set-up: dose 3 mg/kg, route oral; details: plasma
[6] = Bioavailability in monkey; type: ADME, organism-based, Macaca mulatta; details: rhesus monkey, in vivo
[7] = Bioavailability in dog; type: ADME, organism-based, Canis lupus familiaris; details: in vivo

SMILES	Ki [1]	Selectivity ratio [2]	Activity [4]	EC90 [3]	AUC [5]	EC90 ([3]; Hepacivirus hominis)	bioavailability [6]	bioavailability [7]	Activity ([3]; Hepacivirus hominis)
C=CCNC(=O)C(=O)C(CCC)NC(=O)[C@@H]1[C@@H]2[C@H](CN1C(=O)[C@@H](NC(=O)N[C@H](CN1Cc3sccc3S1(=O)=O)C(C)(C)C)C1(C)CCCCC1)C2(C)C (some centres not stated)	3 nM	68	–	100 nM	–	–	–	–	–
C#CCCC(NC(=O)[C@@H]1[C@@H]2[C@H](CN1C(=O)[C@@H](NC(=O)N[C@H](CN1Cc3ccccc3S1(=O)=O)C(C)(C)C)C(C)(C)C)C2(C)C)C(=O)C(=O)NCC=C (some centres not stated)	0.9 nM	380	Not Active	250 nM	–	–	–	–	–
C=CCNC(=O)C(=O)C(CCC)NC(=O)[C@@H]1[C@@H]2[C@H](CN1C(=O)[C@@H](NC(=O)N[C@H](CN1Cc3ccccc3S1(=O)=O)C1CCCCC1)C(C)(C)C)C2(C)C (some centres not stated)	18 nM	55	–	–	–	inactive	–	–	–
C=CCNC(=O)C(=O)C(CCC)NC(=O)[C@@H]1[C@@H]2[C@H](CN1C(=O)[C@@H](NC(=O)N[C@H](CN1Cc3ccccc3S1(=O)=O)C(C)(C)C)C(C)(C)C)C2(C)C (some centres not stated)	3 nM	650	–	–	0.373 µM·h	–	–	–	–
C=CCNC(=O)C(=O)C(CCC)NC(=O)[C@@H]1[C@@H]2[C@H](CN1C(=O)[C@@H](NC(=O)N[C@H](CN1CCCN(C)S1(=O)=O)C(C)(C)C)C(C)(C)C)C2(C)C (some centres not stated)	14 nM	490	–	150 nM	0.2 µM·h	–	–	–	–
C=CCNC(=O)C(=O)C(CCC)NC(=O)[C@@H]1[C@@H]2[C@H](CN1C(=O)[C@@H](NC(=O)N[C@H](CN1CCCCS1(=O)=O)C(C)(C)C)C(C)(C)C)C2(C)C (some centres not stated)	6 nM	650	–	200 nM	0.67 µM·h	–	–	–	–
CC(C)(C)NC(=O)N[C@H](C(=O)N1C[C@H]2[C@@H]([C@H]1C(=O)NC(CC1CCC1)C(=O)C(N)=O)C2(C)C)C(C)(C)C (some centres not stated) [BOCEPREVIR]	14 nM	–	–	350 nM	–	–	4%	34%	–
C=CCNC(=O)C(=O)C(CCC)NC(=O)[C@@H]1[C@@H]2[C@H](CN1C(=O)[C@@H](NC(=O)N[C@H](CN1CCCS1(=O)=O)C(C)(C)C)C(C)(C)C)C2(C)C (some centres not stated)	11 nM	230	–	200 nM	0.09 µM·h	–	–	–	–
C=CCNC(=O)C(=O)C(CCC)NC(=O)[C@@H]1[C@@H]2[C@H](CN1C(=O)[C@@H](NC(=O)N[C@H](CN1CCCCS1(=O)=O)C1CCCCC1)C(C)(C)C)C2(C)C (some centres not stated)	30 nM	50	–	250 nM	0.18 µM·h	–	–	–	–

More lines, main results first:

Ki [1]	Selectivity ratio [2]	Activity [4]	EC90 [3]	AUC [5]	EC90 ([3]; Hepacivirus hominis)	bioavailability [6]	bioavailability [7]	SMILES	Activity ([3]; Hepacivirus hominis)
30 nM	1500	Not Active	–	–	–	–	–	C=CCNC(=O)C(=O)C(CC1CCC1)NC(=O)[C@@H]1[C@@H]2[C@H](CN1C(=O)[C@@H](NC(=O)N[C@H](CN1Cc3ccccc3S1(=O)=O)C(C)(C)C)C(C)(C)C)C2(C)C (some centres not stated)	inactive
7 nM	1600	–	150 nM	0.705 µM·h	–	–	–	C=CCNC(=O)C(=O)C(CC1CC1)NC(=O)[C@@H]1[C@@H]2[C@H](CN1C(=O)[C@@H](NC(=O)N[C@H](CN1Cc3ccccc3S1(=O)=O)C(C)(C)C)C(C)(C)C)C2(C)C (some centres not stated)	–
14 nM	10	–	100 nM	–	–	–	–	C=CCNC(=O)C(=O)C(CCC)NC(=O)[C@@H]1[C@@H]2[C@H](CN1C(=O)[C@@H](NC(=O)N[C@H](CN1Cc3sccc3S1(=O)=O)C(C)(C)C)C1CCCCC1)C2(C)C (some centres not stated)	–
5 nM	6100	–	80 nM	1.43 µM·h	–	–	–	C=CCNC(=O)C(=O)C(CCCC)NC(=O)[C@@H]1[C@@H]2[C@H](CN1C(=O)[C@@H](NC(=O)N[C@H](CN1Cc3ccccc3S1(=O)=O)C(C)(C)C)C(C)(C)C)C2(C)C (some centres not stated)	–
59 nM	80	–	350 nM	–	–	–	–	C=CCNC(=O)C(=O)C(CCC)NC(=O)[C@@H]1[C@@H]2[C@H](CN1C(=O)[C@@H](NC(=O)N[C@H](CN1CCCNS1(=O)=O)C(C)(C)C)C(C)(C)C)C2(C)C (some centres not stated)	–
7 nM	19	–	150 nM	–	–	–	–	C=CCNC(=O)C(=O)C(CCC)NC(=O)[C@@H]1[C@@H]2[C@H](CN1C(=O)[C@@H](NC(=O)N[C@H](CN1Cc3ccccc3S1(=O)=O)C(C)(C)C)C1CCCCC1)C2(C)C (some centres not stated)	–
5 nM	50	–	150 nM	–	–	–	–	C=CCNC(=O)C(=O)C(CCC)NC(=O)[C@@H]1[C@@H]2[C@H](CN1C(=O)[C@@H](NC(=O)N[C@H](CN1Cc3ccccc3S1(=O)=O)C(C)(C)C)C1(C)CCCCC1)C2(C)C (some centres not stated)	–
10 nM	150	–	150 nM	0.43 µM·h	–	–	–	C=CCNC(=O)C(=O)C(CCC)NC(=O)[C@@H]1[C@@H]2[C@H](CN1C(=O)[C@@H](NC(=O)N[C@H](CN1Cc3sccc3S1(=O)=O)C(C)(C)C)C(C)(C)C)C2(C)C (some centres not stated)	–
15 nM	310	–	230 nM	–	–	–	–	C=CCNC(=O)C(=O)C(CCC)NC(=O)[C@@H]1[C@@H]2[C@H](CN1C(=O)[C@@H](NC(=O)N[C@H](CN1C(=O)c3ccccc3S1(=O)=O)C(C)(C)C)C(C)(C)C)C2(C)C (some centres not stated)	–
41 nM	130	–	400 nM	–	–	–	–	C=CCNC(=O)C(=O)C(CCC)NC(=O)[C@@H]1[C@@H]2[C@H](CN1C(=O)[C@@H](NC(=O)NC1(CN3Cc4sccc4S3(=O)=O)CCCCC1)C(C)(C)C)C2(C)C (some centres not stated)	–
